The EternaBench riboswitch data

Tested on: MS2 coat protein
Assay: apparent Kd, MS2 coat protein; higher = weaker binding; RNA-MaP array; FMN 200 µM where present
Summary of the method: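 Stalled E. coli RNA polymerase transcribed the designs on Illumina sequencing-chip clusters. SNAP-549-labelled MS2 coat protein was titrated from 0.7 or 1.5 nM, doubling to 3 µM, without and then with constant ligand, in 100 mM Tris-HCl pH 7.5, 80 mM KCl, 4 mM MgCl2, BSA, DTT, yeast tRNA and Tween-20. Per-cluster binding curves were fitted to green signal normalised to red-channel RNA signal and control-cluster median Fmax. The apparent Kd is the median of the filtered fits.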

[1] = designed as: OFF switch for flavin mononucleotide, no ligand
[2] = ligand present: flavin mononucleotide, designed as: OFF switch for flavin mononucleotide
[3] = designed as: ON switch for flavin mononucleotide, no ligand
[4] = ligand present: flavin mononucleotide, designed as: ON switch for flavin mononucleotide

| Sequence | apparent Kd [1] [nM] | apparent Kd [2] [nM] | apparent Kd [3] [nM] | apparent Kd [4] [nM] |
| --- | --- | --- | --- | --- |
| AGGAGGAAUGUAGGAUAUAUAUAUAUAUAUAGGCAAAGCGUAUAUAUAUAUAUAGAAGGACAUGAGGAUCACCCAUGUUUCCCU | 9.27 | 8.99 | – | – |
| CGGUUUCACAUUUUAGUGAUUUAUACAGAAGGCCAUACACAUGAGGAUCACCCAUGUCAGGAAUUGGAGGAUAUGUUAUUGACG | – | – | 6.1 | 4.4 |
| AAGAGGUCAGGAUAUACGGAGAGAGGGAGUUGGUGAGGGUAACAUGAGGAUCACCCAUGUAGAAGGGACUAAGA | 22.4 | 24.7 | – | – |
| GCGUCAGAAUUAAUUGUGACAGGCAGAAGGCUAUAUCUUAUGUUAGACAUGAGGAUCACCCAUGUAGAGGAUAUGCAGUUACAC | 7.77 | 17 | – | – |
| UGAUCGAGAGAUCUUAGAUUCUGGUAGGAUAUACAUAAAAUGCGCUUUACAUGAGGAUCACCCAUGUAGAAGGACUAGAGUCUA | 7.54 | 9.8 | – | – |
| GGAUAGGACAGAGGAUAUACGUGCUAGAGAUACUAACAAAAUUUCCUCACAUGAGGAUCACCCAUGUAGAAGGCUGUCCUAUCG | 193 | 187 | – | – |
| GGAAAACAUGAGGAUCACCCAUGUGAGGAUAUCGAUGUCCAAAAACCCGUGCGGGACUCGAGAAGGCACUUGGA | 43.1 | 57 | – | – |
| CCGCGCGCGCGAGGAUAUCUAUAUCCAACAUGAGGAUCACCCAUGUUGAGGAUCACCCAUGUAAAGGAGAAGGCGCGCGCGCGG | – | – | 44.8 | 15.8 |
| GGGAUAGGAGGAUAUGUUCUAGCUCACAUGAGGAUCACCCAUGUGGUGUCCGUUGGUAGCGCAGAAGGCUUACCUA | 792 | 662 | – | – |
| GUGCCUAACUAGAAGGCAGUAUGCAAAGCAUUCUGAGGAUAUGGGUUCCGGAAACGGACAUGAGGAUCACCCAUGUGGCACAAA | – | – | 312 | 20.3 |
| GUGGAGUACGUAGGAUAUGUAGGAUAUUCCUACAUGAGGAUCACCCAUGUUGACAUGGAGGAAGGACAGAAGGACGUGCUCCAG | – | – | 265 | 256 |
| AGUCGGAGCAGAGGAUAUACAUGAGGAUCACCCAUGUAAUAAAGUGAAGCCUGGAAGCAGGCAAUGUAGAAGGCUGCUCCGACA | 11.1 | 81.8 | – | – |
| GCCAGCGCAUGAGGAUAUGCUCCCGUUUCGGGAGCAGAAGGCAUGUCAUAAGACAUGAGGAUCACCCAUGUAGUCAAGAUGGCA | – | – | 340 | 15.7 |
| AUGAUUAUACAAGGAUAUCAAUUGUAUACAAGUCUUACAUGAGGAUCACCCAUGUUAAAUUUUUUUGAGAAGGUGUGUUGUCAG | – | – | 35.6 | 30.6 |
| AAAAGACAUGAGGAUCACCCAUGUCAGGAUAUCUAUAUUCAAGGGUCGGAGGGAAUACAGAGAAGGGAUGAGGG | 21.8 | 24.8 | – | – |
| AGAGGUCGCACAGGAUAUCAUACAUGAGGAUCACCCAUGUCAGAAAACAAAUGAGAAGGGUGCGCGUUAAUCGCUUGUGAAGAA | – | – | 16.7 | 4.8 |
| GCGCGAAGGUAGGAUAUCCAGGCAUCUUGCCGCGGAGAAGGACCCACAUGAGGAUCACCCAUGUGGUGAUCCUG | 13.5 | 14.4 | – | – |
| GCCAAUAAGAUUGGCACCGGCGCGCAGGAUAUGCUGGCCUACAUGAGGAUCACCCAUGUCUAAAUGCAGAAGGGUGAGCUGAGC | – | – | 444 | 82.4 |
| CAGCGAAAGCUGAAUCUGUAGAGAGAGGAUAUACAAGAAUAAGUCCAUACAUGAGGAUCACCCAUGUAGAAGGCUCUCUACAGU | 7.28 | 25.4 | – | – |
| GACACGUAAGGAUAUUGAGGGUAGAUGUGAGUCUAGCCCGGCAAGAAGGUACAUGAGGAUCACCCAUGUCCCGG | 13.6 | 17 | – | – |
| GUAGAGUAGUGAGGAUAUACGAGAUCGAUAGAUCGGCGAUCCAUAUAUACAUGAGGAUCACCCAUGUAGAAGGCACUUCUCUAC | 6.99 | 103 | – | – |
| AGAUAACACCAGAAGGACAUGAGGAUCACCCAUGUAGGAUAUGGGCAUCACUCGAGAAAGAAACGACCGAAAGGACACGCGGUC | – | – | 155 | 13 |
| AAGUCGAGCGUGAGGAUAUCGACCGGACGACCCAUCGAGAAGGCACAUGAGGAUCACCCAUGUGAUUCAGCUCA | 16.9 | 25.9 | – | – |
| AACUACUCUGUGAGGAUAUGCGAUCGUUGAUCAAAGCAGAAGGCACAUGAGGAUCACCCAUGUUCCUACGAGGG | 29.3 | 73.1 | – | – |
| UCGACCAGCGCAACUCGAACAUGAGGAUCACCCAUGUACUCCAGAAGGCCGCCCAAGUACGGAGUGGAGGAUAUGGAGGUUCUC | – | – | 56.9 | 86.1 |
| GGACAUGGGAAACCACAUGGAGAUAAGGAUAUAUAGAUGACAUGAGGAUCACCCAUGUAUGGCGAAUAGAAGGUAUGAGUGUGA | – | – | 153 | 16.2 |
| GGAUAGGACAGAGGAUAUACGUGCUAGAGAUACUAGCAAAAUUUCCUCACAUGAGGAUCACCCAUGUAGAAGGCUGACCUAUCG | 14.9 | 412 | – | – |
| GGUUGGCGAGGAUAUACAUGAGGAUCACCCAUGUGGUCCUGCGGUGGAAUCGCCCUUUGUAGAAGGCGCGGGUC | 49.5 | 44.7 | – | – |

| Sequence | apparent Kd [1] [nM] | apparent Kd [2] [nM] | apparent Kd [3] [nM] | apparent Kd [4] [nM] |
| --- | --- | --- | --- | --- |
| GCACUUAAGUUAGGAUAUGGAUCGGAAAACGAUCCAGAAGGAAUAUGGGAACAUGAGGAUCACCCAUGUUCCACAAACAAGUGC | – | – | 55.4 | 29 |
| ACAUGAGGAUCACCCAUGUAAAAUGAAGAAGGUAGAUACUUGAGGAUCACCCAUGUACAUGGGACUAAGGAUAUUCUAAUAAUU | – | – | 76.9 | 64.3 |
| AUUAAGCAGCAGGAUAUAAUUAUCUGAAGGUGGUUAGAAGGGCUGACAUGAGGAUCACCCAUGUGCUCUUCGUG | 16.2 | 32.2 | – | – |
| AAAAAGUGAUGGUAGGAUAUUGGAAAAGCCACAUGAGGAUCACCCAUGUCAAAAAACCUAAAAAACAAGAAGGGCUGUUAUAAAAA | – | – | 18.5 | 14.8 |
| AAAGAGCGAGGAUAUGCGUGCCGGUGCGGCCAGCCGAUGUGACAUGAGGAUCACCCAUGUAGAAGGCGCAGAAA | 14.3 | 14.7 | – | – |
| GCGCUUAUACAGAAGGCCAUAUACAUGAGGAUCACCCAUGUUAUUUGGUGGAGGAUAUGUUUUUUAUUACAGGUUGAUGAGCGC | – | – | 7.58 | 6.52 |
| AAGUAGGUAGGAUAUGCAUAGAUACAGAUUCAUGUGGAACUACAUGAGGAUCACCCAUGUAGAAGGACCUAAUA | 21.1 | 29.6 | – | – |
| GUGUACAGAGGAUAUACAGGAGCAUGGAAACAUGCAACUUCACAUGAGGAUCACCCAUGUAGAAGGCUGUACAC | 16 | 47.9 | – | – |
| AACUCGUCAGGAUAUGCAUGCAGUUGCUGCAUUUCGCCGUUGCAGAAGGGACAUGAGGAUCACCCAUGUAGGUC | 42.4 | 37.2 | – | – |
| GGUGCGUAUGUUAGGAUAUGCUGGUCCUUGGAUCGGCAGAAGGUACAUGAGGAUCACCCAUGUGGUGUCGUUCC | 64.8 | 72.4 | – | – |
| GGUUGUCAUAGUCAUCCUUUCCGUACAUGAGGAUCACCCAUGUAGGAUAUGCUACUCACGGUGUGGCAGAAGGGCGUGUGUCUU | 17.9 | 19.9 | – | – |
| UAGCUCUCGGCAGGAUAUCCUGCAUAAUGUCGAGUCCGCGCCCGGACAUGAGGAUCACCCAUGUAGGAGAAGGGCCCACGGGCU | 24.2 | 45.5 | – | – |
| CAGUACUGAGGAUAUACAUGAGGAUCACCCAUGUGUUCCAGCUAGGAAACUGGCAAAAGUAGAAGGCAGUACUG | 22.8 | 320 | – | – |
| CUACGAGCGCCACAGGAUAUACUGAGACUCACAUGAGGAUCACCCAUGUCCAAUUCUCCCAAAUAGUAGAAGGGUGACGCGCUCG | – | – | 699 | 53.3 |
| ACGUAUCGUGUAGGAUAUGACCCAGGAAACUGGUCAGAAGGACAUGAGGAUCACCCAUGUAGAGUAUGUUAGGAUGACGUAUGC | 42.5 | 305 | – | – |
| AGUCAUACAGGAUAUACAUGAGGAUCACCCAUGUAAAUCCUAAAAAGAAAAUCCUCAUGUAGAAGGGUAUGACA | 13.6 | 9.24 | – | – |
| UUGGACGUCGUAGGAUAUCUAGGAUAUUCCUACAUGAGGAUCACCCAUGUUGACAUGGAAGAAGGACAGAAGGACGAUGUCCAU | – | – | 14.9 | 11 |
| CGAGUGUAAGGAUAUUCGGCACCAGAGAACGAUCUGGCGUAGAAGAAGGUACAUGAGGAUCACCCAUGUGGUUA | 158 | 41.7 | – | – |
| AUCAGCUCGUCAGGAUAUACGUCACUGCGUCAGCAGUGUGGUAAGAUGACAUGAGGAUCACCCAUGUAGAAGGGACGAGCUGAU | 6.82 | 15.8 | – | – |
| ACAAGACAUGAGGAUCACCCAUGUGAGGAUAUGCUCGGAUGACAUGACGUUAGCUAACGCAGAAGGCACAAUAA | 55.8 | 56 | – | – |
| AACUCACAUGAGGAUCACCCAUGUGAGGAUAUGAUACUAUGUACUUCGGUACAUAGUAUCAGAAGGCAUGUGGG | 50.5 | 28.1 | – | – |
| CCAUUUACUGAGGAUAUUGCAUCACCCGACUGAUAAGAAGGCAGAACAUGAGGAUCACCCAUGUGGGUACUCAC | 73.7 | 105 | – | – |
| UUAAUUAACAAGAAGGCAUACAUGAGGAUCACCCAUGUUGUACAUGGAUAAUGAGGAUAUUGCUAAUACAUGAGGAUCACCCAU | 36.5 | 34.3 | – | – |
| CUGUGAUGGAUCCAGAAUUACAACAUGAGGAUCACCCAUGUGCAGGAUAUCGGGUUGAUAGGCGCCGAGAAGGGUAUAAUCACG | 110 | 105 | – | – |
| GCAGGGUAUGAGAAGGCAUAAUUUAUCUUACCACAUGUUUACAUGAGGAUCACCCAUGUUUCCAAUGAGGAUAUCAUACCGUGC | 10.9 | 9.89 | – | – |
| GUUUCUAUAUGUUUUAUUUAACAGUCAGAAGGUGAUAAUACGACAUGAGGAUCACCCAUGUAAUUCAAGGAUAUGAUAUUAAUC | – | – | 62.7 | 27.7 |
| GGUGAAUGAACAUGAGGAUCACCCAUGUACAGGAAACUGAAUGAGGAUAUCCAUAGCAAAGCUAUGGAGAAGGCAUGGGUCACC | – | – | 302 | 99.8 |
